The results in this text go back to ChEMBL document CHEMBL3351939, “Diterpenoids with Immunosuppressive Activities from Cinnamomum cassia” (J Nat Prod, 2014).

One data set concerns T-cell. As to the kind of experiment: Immunosuppressive activity in mouse T cells assessed as inhibition of ConA-induced cell proliferation at 0.05 to 0.8 mM. The data set is classed as functional, cell-based. The method in brief: (§1)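 Murine splenocytes with ConA-induced T-cell proliferation; the read-out is percent inhibition of proliferation. Cyclosporine A serves as the reference. Results are given as mean ± SD, n = 3.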

The test system of a further data set is B. The data set can be described thus: Immunosuppressive activity in mouse B cells assessed as inhibition of LPS-induced cell proliferation at 0.05 to 0.8 mM. The data set is classed as functional, cell-based. The method in brief: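 Murine splenocytes with LPS-induced B-cell proliferation; the read-out is percent inhibition of proliferation.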
Data set [1] in a line: Immunosuppressive activity in mouse T cells assessed as inhibition of ConA-induced cell proliferation at 50 uM. It is filed as functional. The method in brief:
as §1

The nature of data set [2]: Toxicity against mouse lymphocytes assessed as cell viability at 50 uM. It is filed as cell-based, Lymphocyte. Particulars: read-out: Activity.
The nature of data set [3]: Immunosuppressive activity in mouse T cells assessed as inhibition of ConA-induced cell proliferation at 100 uM. The data set is classed as functional. The method in brief: as §1

Molecules are shown by their SMILES. The source made the active and inactive calls. The calls are words filed in the database; no cut-off is given here.

Consider `CC1=C(C(C)C)C[C@@]2(O)[C@@]3(CO[C@@H]4O[C@H](CO)[C@@H](O)[C@H](O)[C@H]4O)CC(=O)O[C@H]([C@]4(O)[C@H](C)CC[C@@]43O)[C@@]12O`, for which the inhibition result in the data set on T-cell and in the data set with B was “inactive” throughout.

Take `CC1=C([C@H](C)CO)C[C@@]2(O)[C@@]3(C)CC(=O)O[C@@H]4[C@@H](C)CC[C@@]3(O)[C@@]4(O)[C@@]12O`: the inhibition result in the data set on T-cell and with B was “Dose-dependent effect” throughout. Moreover, the inhibition (usually the relative decrease from the control value, in per cent) at 50 µM in data set [1] was determined as 58.8%. Moreover, the viability at 50 µM in data set [2] was 97.8%.

Turning to `C/C=C/C[C@@H](C)[C@@H](O)[C@H]1C(=O)N[C@@H](CC)C(=O)N(C)CC(=O)N(C)[C@@H](CC(C)C)C(=O)N[C@@H](C(C)C)C(=O)N(C)[C@@H](CC(C)C)C(=O)N[C@@H](C)C(=O)N[C@H](C)C(=O)N(C)[C@@H](CC(C)C)C(=O)N(C)[C@@H](CC(C)C)C(=O)N(C)[C@@H](C(C)C)C(=O)N1C` [CYCLOSPORINE], the inhibition at 100 µM in data set [3] stood at 101%.

Take `CC1=C([C@H](C)CO)C[C@@]2(O)[C@@]3(C)CC(=O)O[C@H]([C@]4(O)[C@H](C)CC[C@@]43O)[C@@]12O`: the inhibition entry in the data set with T-cell and in the data set with B was “Dose-dependent effect” each time. Also, in data set [3], the inhibition at 100 µM is 94.5%. In data set [1], the inhibition at 50 µM came out at 86.1%. The viability at 50 µM in data set [2] is 105%.
